Source: ChEMBL document CHEMBL1133701, “Synthesis and human beta-adrenoceptor activity of 1-(3,5-diiodo-4- methoxybenzyl)-1,2,3,4-tetrahydroisoquinolin-6-ol derivatives in vitro” (J Med Chem, 2000)

What was measured:
[1] = biological target: Beta-3 adrenergic receptor (Homo sapiens) (UniProt P13945); test: Intrinsic activity against Beta3-AR expressed in CHO cells in cAMP-RIA assay; format: functional, cell-based
[2] = biological target: Beta-3 adrenergic receptor (Homo sapiens) (UniProt P13945); test: Agonistic potency against Beta3-AR expressed in CHO cells by using cAMP-RIA assay;MA means minimal activity; format: functional, cell-based
[3] = biological target: Beta-2 adrenergic receptor (Homo sapiens) (UniProt P07550); conditions: CHO
Sequence of Beta-2 adrenergic receptor (Homo sapiens) (P07550 whole entry, looked up): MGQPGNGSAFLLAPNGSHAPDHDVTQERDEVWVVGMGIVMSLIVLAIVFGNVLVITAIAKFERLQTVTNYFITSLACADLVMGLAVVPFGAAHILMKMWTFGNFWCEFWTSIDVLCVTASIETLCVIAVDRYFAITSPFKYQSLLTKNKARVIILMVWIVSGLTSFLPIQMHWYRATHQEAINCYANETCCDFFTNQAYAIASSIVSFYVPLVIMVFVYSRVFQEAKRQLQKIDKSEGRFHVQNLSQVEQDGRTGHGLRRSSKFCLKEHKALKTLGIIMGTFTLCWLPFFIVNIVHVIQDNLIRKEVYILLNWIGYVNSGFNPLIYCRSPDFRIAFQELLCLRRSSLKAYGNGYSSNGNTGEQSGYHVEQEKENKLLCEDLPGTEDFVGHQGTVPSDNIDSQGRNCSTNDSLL

[4] = biological target: Beta-2 adrenergic receptor (Homo sapiens) (UniProt P07550); conditions: CHO; remark: listed apart in the source
[5] = biological target: Beta-3 adrenergic receptor (Homo sapiens) (UniProt P13945); test: Agonistic potency against Beta3-AR expressed in CHO cells by using cAMP-RIA assay; format: functional, cell-based
[6] = biological target: Beta-1 adrenergic receptor (Homo sapiens) (UniProt P08588); conditions: CHO
Sequence of Beta-1 adrenergic receptor (Homo sapiens) (P08588 whole entry, looked up): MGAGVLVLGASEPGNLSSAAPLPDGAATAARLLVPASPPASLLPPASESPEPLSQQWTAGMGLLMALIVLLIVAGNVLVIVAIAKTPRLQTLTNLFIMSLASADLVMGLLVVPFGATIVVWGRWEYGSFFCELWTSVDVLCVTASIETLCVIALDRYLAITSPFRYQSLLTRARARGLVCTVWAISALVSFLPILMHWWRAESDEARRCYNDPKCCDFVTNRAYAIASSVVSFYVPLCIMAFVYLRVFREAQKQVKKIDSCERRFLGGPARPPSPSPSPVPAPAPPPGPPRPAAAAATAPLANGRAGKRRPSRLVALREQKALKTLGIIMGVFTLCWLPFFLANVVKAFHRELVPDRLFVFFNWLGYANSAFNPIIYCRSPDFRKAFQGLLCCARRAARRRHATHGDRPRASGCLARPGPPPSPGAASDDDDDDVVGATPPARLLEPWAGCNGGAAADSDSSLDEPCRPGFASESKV

[7] = biological target: Beta-1 adrenergic receptor (Homo sapiens) (UniProt P08588); conditions: CHO; remark: listed apart in the source
[8] = biological target: Beta-3 adrenergic receptor (Homo sapiens) (UniProt P13945); test: Agonistic potency against Beta3-AR expressed in CHO cells by using cAMP-RIA assay; MA means minimal activity; format: functional, cell-based
[9] = biological target: Beta-3 adrenergic receptor (Homo sapiens) (UniProt P13945); conditions: CHO
[10] = biological target: Beta-3 adrenergic receptor (Homo sapiens) (UniProt P13945); conditions: CHO; remark: listed apart in the source
[11] = biological target: Beta-2 adrenergic receptor (Homo sapiens) (UniProt P07550); test: Agonistic potency against BETA2-AR expressed in CHO cells by using CRE-LUC assay;MA means minimal activity; format: functional, cell-based
How it was run: (§1)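 CHO cells transfected by electroporation (single 70-ms, 150-V pulse) with human receptor and CRE–luciferase reporter; seeded 40 000/well, grown 20 h, then exposed 4 h to drug at 10^-11–10^-4 M. Cells lysed, luciferase light read by luminometer, duplicates per concentration. Response as percent of maximum to (-)isoproterenol 10^-6 M; pKact = -log molar concentration giving 50% of own maximal response; mean ± SEM.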

[12] = biological target: Beta-2 adrenergic receptor (Homo sapiens) (UniProt P07550); test: Agonistic potency against BETA2-AR expressed in CHO cells by using cAMP-RIA assay;MA means minimal activity; format: functional, cell-based
[13] = biological target: Beta-1 adrenergic receptor (Homo sapiens) (UniProt P08588); test: Agonistic potency against BETA1-AR expressed in CHO cells by using CRE-LUC assay;MA means minimal activity; format: functional, cell-based; how it was run: as §1
[14] = biological target: Beta-2 adrenergic receptor (Homo sapiens) (UniProt P07550); conditions: CHO; remark: listed apart in the source
[15] = biological target: Beta-1 adrenergic receptor (Homo sapiens) (UniProt P08588); conditions: CHO; remark: listed apart in the source
[16] = biological target: Beta-2 adrenergic receptor (Homo sapiens) (UniProt P07550); conditions: CHO; remark: listed apart in the source
[17] = biological target: Beta-1 adrenergic receptor (Homo sapiens) (UniProt P08588); conditions: CHO; remark: listed apart in the source

Sequence of Beta-3 adrenergic receptor (Homo sapiens) (P13945 whole entry, looked up): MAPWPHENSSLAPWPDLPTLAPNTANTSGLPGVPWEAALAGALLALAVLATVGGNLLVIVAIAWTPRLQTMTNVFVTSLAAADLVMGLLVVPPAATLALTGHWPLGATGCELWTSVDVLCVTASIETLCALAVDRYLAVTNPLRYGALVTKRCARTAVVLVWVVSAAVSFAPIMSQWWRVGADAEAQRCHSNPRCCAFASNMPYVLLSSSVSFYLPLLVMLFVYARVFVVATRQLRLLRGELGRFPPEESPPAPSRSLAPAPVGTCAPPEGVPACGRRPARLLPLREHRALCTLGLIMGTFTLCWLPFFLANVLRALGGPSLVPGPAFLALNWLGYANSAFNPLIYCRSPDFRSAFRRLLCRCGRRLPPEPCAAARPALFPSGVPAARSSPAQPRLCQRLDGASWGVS

IA [1] | IA [3] | pK [4] | pK [5] | IA [9] | pK [10] | MA [12] | Compound | also measured
120 | 52 | 8.84 | 8.76 | – | – | – | COc1c(I)cc(CC2NCCc3cc(O)c(O)cc32)cc1I (stereo not drawn) | IA [6]: 103; pK [7]: 8.11
– | – | – | – | 100 | 7.74 | – | CC(C)NCC(O)c1ccc(O)c(O)c1 (stereo not drawn) | –
95 | 95 | 8.33 | 8.6 | – | – | – | COc1cc(C[C@@H]2NCCc3cc(O)c(O)cc32)cc(OC)c1OC | IA [6]: 109; pK [7]: 8.7
18 | 6 | – | – | – | – | Partial agonist | COc1c(I)cc(CC2NCCc3c2cc(I)c(O)c3I)cc1I (stereo not drawn) | MA [2]: Partial agonist

Further lines, the compound ahead of its results:

Compound | IA [1] | IA [3] | pK [4] | pK [5] | IA [9] | pK [10] | MA [12] | also measured
COc1c(I)cc(CC2NCCc3c2ccc(O)c3I)cc1I (stereo not drawn) | 8 | 65 | 6.77 | – | – | – | – | MA [2]: Partial agonist
COc1c(I)cc(CC2NCCc3c2cc(Br)c(O)c3Br)cc1I (stereo not drawn) | 20 | 3 | – | – | – | – | – | MA [8]: Partial agonist
COc1c(I)cc(CC2NCCc3ccccc32)cc1I (stereo not drawn) | 52 | 15 | – | 8.2 | 62 | 7.54 | Partial agonist | MA [11]: Partial agonist; MA [13]: Partial agonist; IA [14]: 21; IA [15]: 22
COc1c(I)cc(CC2NCCc3cc(O)ccc32)cc1I (stereo not drawn) | 106 | 44 | 6.87 | 7.88 | 90 | 7.45 | – | pK [16]: 6.36; pK [17]: 5.71; IA [14]: 38; IA [15]: 58
COc1c(I)cc(CC2NCCc3c2ccc(O)c3Br)cc1I (stereo not drawn) | 31 | 26 | – | 8.25 | – | – | Partial agonist | –
COc1c(I)cc(CC2NCCc3cc(O)c(I)cc32)cc1I (stereo not drawn) | 35 | 4 | – | 7.92 | – | – | Partial agonist | –
